{"source": "ChEMBL document CHEMBL3112587", "about": "“Cytotoxic activity assessment, QSAR and docking study of novel bis-carboxamide derivatives of 4-pyrones synthesized by Ugi four-component reaction” (Eur J Med Chem, 2013)", "format_in_all_cases": "functional, cell-based", "key": {"HL-60": {"system": "HL-60", "experiment": "Cytotoxicity against human HL60 cells after 72 hrs by MTT assay", "method_in_brief": "(§1)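 RPMI 1640 with penicillin/streptomycin and 10% FBS (20% for HL-60), 37 °C, 5% CO2. Seeding was 40,000 HL-60 (suspension), 50,000 LS180 or 30,000 MCF-7 (monolayer) cells/ml, overnight. Half the medium was replaced with 3-4 compound concentrations in duplicate (DMSO ≤0.5% final), 72 h, then MTT 0.5 mg/ml for 4 h. Read 570 nm minus 655 nm. IC50 versus untreated control by linear regression, mean ± SD.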"}, "MCF7": {"system": "MCF7", "experiment": "Cytotoxicity against human MCF7 cells after 72 hrs by MTT assay", "method_in_brief": "as §1"}, "[1]": {"experiment": "Cytotoxicity against human LS180 cells after 72 hrs by MTT assay", "method_in_brief": "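Seeding was 40,000 HL-60 (suspension), 50,000 LS180 or 30,000 MCF-7 (monolayer) cells/ml, overnight. Half the medium was replaced with 3-4 compound concentrations in duplicate (DMSO ≤0.5% final), 72 h, then MTT 0.5 mg/ml for 4 h. IC50 versus untreated control by linear regression, mean ± SD.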"}, "[2]": {"settings": "Homo sapiens, HL-60, 72 h, read-out: IC50; call rule not given here"}, "[3]": {"settings": "Homo sapiens, HL-60, 72 h, read-out: pIC50 (converted)"}, "[4]": {"settings": "Homo sapiens, MCF7, 72 h, read-out: IC50"}, "[5]": {"settings": "Homo sapiens, LS180, 72 h, read-out: IC50"}}}
{"smiles": "O=C(NC1CCCCC1)C(c1cc(=O)c(OCc2ccccc2)co1)N(C(=O)c1ccccc1Cl)c1ccccc1", "note": "(stereo unspecified)", "values": [{"measurement": "IC50", "setting": "HL-60; [2]", "value": 66.2, "unit": "µM"}, {"measurement": "IC50", "setting": "HL-60; [3]", "value": 66.1, "unit": "µM"}, {"measurement": "IC50", "setting": "MCF7; [4]", "value": 84.2, "unit": "µM"}, {"measurement": "IC50", "setting": "[1]; [5]", "value": 97.3, "unit": "µM"}]}
{"smiles": "CC(C)(C)NC(=O)C(c1cc(=O)c(OCc2ccccc2)co1)N(C(=O)c1ccccc1)c1ccccc1", "note": "(stereo unspecified)", "values": [{"measurement": "IC50", "setting": "HL-60; [2]", "value": 57.3, "unit": "µM"}, {"measurement": "IC50", "setting": "HL-60; [3]", "value": 57.5, "unit": "µM"}, {"measurement": "IC50", "setting": "MCF7; [4]", "value": 63.1, "unit": "µM"}, {"measurement": "IC50", "setting": "[1]; ls180", "value": "Not Active"}]}
{"smiles": "Cc1ccc(N(C(=O)c2ccccc2Cl)C(C(=O)NC2CCCCC2)c2cc(=O)c(OCc3ccccc3)co2)cc1", "note": "(stereo unspecified)", "values": [{"measurement": "IC50", "setting": "HL-60; [2]", "value": 12.1, "unit": "µM"}, {"measurement": "IC50", "setting": "HL-60; [3]", "value": 12, "unit": "µM"}, {"measurement": "IC50", "setting": "MCF7; [4]", "value": 56.3, "unit": "µM"}, {"measurement": "IC50", "setting": "[1]; [5]", "value": 63, "unit": "µM"}]}
{"smiles": "Cc1ccc(N(C(=O)c2ccccc2Cl)C(C(=O)NC(C)(C)C)c2cc(=O)c(OCc3ccccc3)co2)cc1", "note": "(stereo unspecified)", "values": [{"measurement": "IC50", "setting": "HL-60; [2]", "value": 42, "unit": "µM"}, {"measurement": "IC50", "setting": "HL-60; [3]", "value": 41.7, "unit": "µM"}, {"measurement": "IC50", "setting": "MCF7; [4]", "value": 53.8, "unit": "µM"}, {"measurement": "IC50", "setting": "[1]; [5]", "value": 88.3, "unit": "µM"}]}
{"smiles": "Cc1ccc(N(C(=O)c2ccccc2)C(C(=O)NC2CCCCC2)c2cc(=O)c(OCc3ccccc3)co2)cc1", "note": "(stereo unspecified)", "values": [{"measurement": "IC50", "setting": "HL-60; [2]", "value": 11.3, "unit": "µM"}, {"measurement": "IC50", "setting": "HL-60; [3]", "value": 11.2, "unit": "µM"}, {"measurement": "IC50", "setting": "MCF7; [4]", "value": 11.2, "unit": "µM"}, {"measurement": "IC50", "setting": "[1]; [5]", "value": 20.2, "unit": "µM"}]}
{"smiles": "CCCCc1ccc(N(C(=O)c2ccccc2Cl)C(C(=O)NC(C)(C)C)c2cc(=O)c(OCc3ccccc3)co2)cc1", "note": "(stereo unspecified)", "values": [{"measurement": "IC50", "setting": "HL-60; [2]", "value": 16.2, "unit": "µM"}, {"measurement": "IC50", "setting": "HL-60; [3]", "value": 16.2, "unit": "µM"}, {"measurement": "IC50", "setting": "MCF7; [4]", "value": 28.6, "unit": "µM"}, {"measurement": "IC50", "setting": "[1]; [5]", "value": 88.2, "unit": "µM"}]}
{"smiles": "COc1ccc(N(C(=O)c2ccccc2Cl)C(C(=O)NC(C)(C)C)c2cc(=O)c(OCc3ccccc3)co2)cc1", "note": "(stereo unspecified)", "values": [{"measurement": "IC50", "setting": "HL-60; [2]", "value": 52.9, "unit": "µM"}, {"measurement": "IC50", "setting": "HL-60; [3]", "value": 52.5, "unit": "µM"}, {"measurement": "IC50", "setting": "MCF7; [4]", "value": 47.2, "unit": "µM"}, {"measurement": "IC50", "setting": "[1]; [5]", "value": 77.3, "unit": "µM"}]}
{"smiles": "O=C(NC1CCCCC1)C(c1cc(=O)c(OCc2ccccc2)co1)N(C(=O)c1ccccc1Cl)c1ccc(Cl)cc1", "note": "(stereo unspecified)", "values": [{"measurement": "IC50", "setting": "HL-60; [2]", "value": 30.5, "unit": "µM"}, {"measurement": "IC50", "setting": "HL-60; [3]", "value": 30.2, "unit": "µM"}, {"measurement": "IC50", "setting": "MCF7; [4]", "value": 168, "unit": "µM"}, {"measurement": "IC50", "setting": "[1]; ls180", "value": "Not Active"}]}
{"smiles": "O=C(NC1CCCCC1)C(c1cc(=O)c(OCc2ccccc2)co1)N(C(=O)c1ccccc1)c1ccc(Cl)cc1", "note": "(stereo unspecified)", "values": [{"measurement": "IC50", "setting": "HL-60; [2]", "value": 14.7, "unit": "µM"}, {"measurement": "IC50", "setting": "HL-60; [3]", "value": 14.8, "unit": "µM"}, {"measurement": "IC50", "setting": "MCF7; mcf7", "value": "Not Active"}, {"measurement": "IC50", "setting": "[1]; ls180", "value": "Not Active"}]}
{"smiles": "O=C(NC1CCCCC1)C(c1cc(=O)cc(-c2ccccc2)o1)N(C(=O)c1ccccc1Cl)c1ccccc1", "note": "(stereo unspecified)", "values": [{"measurement": "IC50", "setting": "HL-60; [2]", "value": 72, "unit": "µM"}, {"measurement": "IC50", "setting": "HL-60; [3]", "value": 72.4, "unit": "µM"}, {"measurement": "IC50", "setting": "MCF7; mcf7", "value": "Not Active"}, {"measurement": "IC50", "setting": "[1]; ls180", "value": "Not Active"}]}
{"smiles": "Cc1ccc(N(C(=O)c2ccccc2Cl)C(C(=O)NC2CCCCC2)c2cc(=O)cc(-c3ccccc3)o2)cc1", "note": "(stereo unspecified)", "values": [{"measurement": "IC50", "setting": "HL-60; [2]", "value": 22.2, "unit": "µM"}, {"measurement": "IC50", "setting": "HL-60; [3]", "value": 22.4, "unit": "µM"}, {"measurement": "IC50", "setting": "MCF7; mcf7", "value": "Not Active"}, {"measurement": "IC50", "setting": "[1]; ls180", "value": "Not Active"}]}
{"smiles": "Cc1ccc(N(C(=O)c2ccccc2)C(C(=O)NC(C)(C)C)c2cc(=O)cc(-c3ccccc3)o2)cc1", "note": "(stereo unspecified)", "values": [{"measurement": "IC50", "setting": "HL-60; [2]", "value": 33, "unit": "µM"}, {"measurement": "IC50", "setting": "HL-60; [3]", "value": 33.1, "unit": "µM"}, {"measurement": "IC50", "setting": "MCF7; [4]", "value": 54.9, "unit": "µM"}, {"measurement": "IC50", "setting": "[1]; [5]", "value": 122, "unit": "µM"}]}
{"smiles": "COc1ccc(N(C(=O)c2ccccc2Cl)C(C(=O)NC2CCCCC2)c2cc(=O)cc(-c3ccccc3)o2)cc1", "note": "(stereo unspecified)", "values": [{"measurement": "IC50", "setting": "HL-60; hl-60", "value": "Not Active"}, {"measurement": "IC50", "setting": "MCF7; mcf7", "value": "Not Active"}, {"measurement": "IC50", "setting": "[1]; ls180", "value": "Not Active"}]}
{"smiles": "COc1ccc(N(C(=O)c2ccccc2Cl)C(C(=O)NC(C)(C)C)c2cc(=O)cc(-c3ccccc3)o2)cc1", "note": "(stereo unspecified)", "values": [{"measurement": "IC50", "setting": "HL-60; [2]", "value": 13.8, "unit": "µM"}, {"measurement": "IC50", "setting": "HL-60; [3]", "value": 13.8, "unit": "µM"}, {"measurement": "IC50", "setting": "MCF7; [4]", "value": 9.1, "unit": "µM"}, {"measurement": "IC50", "setting": "[1]; [5]", "value": 16.1, "unit": "µM"}]}
{"smiles": "COc1cccc2c1C(=O)c1c(O)c3c(c(O)c1C2=O)C[C@@](O)(C(=O)CO)C[C@@H]3O[C@H]1C[C@H](N)[C@H](O)[C@H](C)O1", "note": "[DOXORUBICIN]", "values": [{"measurement": "IC50", "setting": "HL-60; [2]", "value": 0.01, "unit": "µM"}]}
